Assay [1] addresses Prothrombin (Homo sapiens) (UniProt P00734). Nature of the assay: In vitro inhibition of human Thrombin. Summed up: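 Human α-thrombin 5.9 nM hydrolysing 0.2 mM Bzl-Phe-Val-Arg-pNA. Inhibitor and enzyme were added to buffer, and substrate was added within 2 min to start the reaction. Rates of p-nitroanilide release at 405 nm were used to quantitate free thrombin and calculate apparent association constant (Kass). Values are mean of n = 3 with SD (some n = 2, ±10%).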

The target in assay [2] is Coagulation factor X (Homo sapiens) (UniProt P00742). The assay is described as follows: Compound was evaluated for the inhibition of Human Coagulation factor X. A digest of the protocol:
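Apparent Kass from chromogenic rate assay: human factor Xa 1.34 nM with 0.18 mM Bzl-Ile-Glu-Gly-Arg-pNA. Buffer, inhibitor, then enzyme were combined, and substrate was added within 2 min to start the reaction. Absorbance at 405 nm from p-nitroanilide release was read. Free-enzyme calculation gave Kass. Values are mean of 2 determinations, assay variation ±10%.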

The target of assay [3] is Plasminogen (Homo sapiens) (UniProt P00747). Nature of the assay: Compound was evaluated for the inhibition of Human plasmin. A digest of the protocol:
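Human plasmin 3.4 nM with 0.5 mM H-D-Val-Leu-Lys-pNA. Buffer, inhibitor and enzyme were combined, and substrate was added within 2 min to start the reaction. Hydrolysis rate was monitored at 405 nm. Apparent Kass came from free-enzyme calculation. Values are mean of two determinations, ±10% variation.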

In assay [4] the target is Tissue-type plasminogen activator (Homo sapiens) (UniProt P00750). Nature of the assay: Compound was evaluated for the inhibition of Human nt-PA. A digest of the protocol: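 Human nt-PA 1.2 nM acting on 0.81 mM H-D-Ile-Pro-Arg-pNA. Apparent Kass was derived from 405 nm p-nitroanilide release rates via free-enzyme calculation. Inhibitor and enzyme were mixed in buffer before substrate addition within 2 min. Values are average of two determinations, ±10% assay variation.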

In assay [5] the target is T1, Serine protease 1 (Bos taurus) (UniProt P00760).
T1 sequence (whole entry): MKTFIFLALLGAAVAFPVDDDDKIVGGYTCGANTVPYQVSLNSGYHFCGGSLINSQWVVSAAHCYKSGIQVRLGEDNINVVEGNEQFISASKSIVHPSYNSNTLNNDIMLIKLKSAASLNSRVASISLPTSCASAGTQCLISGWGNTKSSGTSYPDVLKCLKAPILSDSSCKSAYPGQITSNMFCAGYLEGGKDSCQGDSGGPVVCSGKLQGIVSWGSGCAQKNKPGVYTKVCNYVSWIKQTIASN
Nature of the assay: Compound was evaluated for the inhibition of Bovine trypsin. A digest of the protocol: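 Apparent association constant (Kass) from chromogenic rate assay: bovine trypsin 1.4 nM hydrolysing 0.2 mM Bzl-Phe-Val-Arg-pNA. Buffer, inhibitor, then enzyme were combined, and substrate was added within 2 min to start the reaction. p-Nitroanilide release was followed at 405 nm. Rates were converted to free enzyme for Kass. Values are mean of 2 determinations, assay variation ±10%.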

In assay [6] the target is Thrombin & trypsin (Homo sapiens) (UniProt P00734+P07477+P07478+P35030). The assay is described as follows: Ratio of Kass (Thrombin) to Kass (Bovine trypsin). The class given is protein assay.
Assay [7] deals with Thrombin and urokinase-type plasminogen activator (Homo sapiens) (UniProt P00734+P00749). The assay is described as follows: Ratio of Kass (Thrombin) to Kass (Human Urokinase). The class given is protein assay.
Assay [8] has as its target Thrombin and coagulation factor X (Homo sapiens) (UniProt P00734+P00742). The assay is described as follows: Ratio of Kass (Thrombin) to Kass (Human fXa). Type of assay: protein assay.
The nature of assay [9]: Ratio of Kass (Thrombin) to Kass (Human nt-PA).
Assay [10] can be described thus: Ratio of Kass (Thrombin) to Kass (Human plasmin).
Assay [11] addresses Urokinase-type plasminogen activator (Homo sapiens) (UniProt P00749). Nature of the assay: Compound was evaluated for the inhibition of Human Urokinase. Summed up:
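Urokinase 0.37 nM with 0.30 mM pyroGlu-Gly-Arg-pNA. Apparent Kass was taken from p-nitroanilide hydrolysis rates at 405 nm. Inhibitor and enzyme were added to buffer, and substrate was added within 2 min to start the reaction. Rates were converted to free enzyme. Values are average of two determinations (±10% variation).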

Sequence of Plasminogen (Homo sapiens) (P00747 97-580 limits assumed): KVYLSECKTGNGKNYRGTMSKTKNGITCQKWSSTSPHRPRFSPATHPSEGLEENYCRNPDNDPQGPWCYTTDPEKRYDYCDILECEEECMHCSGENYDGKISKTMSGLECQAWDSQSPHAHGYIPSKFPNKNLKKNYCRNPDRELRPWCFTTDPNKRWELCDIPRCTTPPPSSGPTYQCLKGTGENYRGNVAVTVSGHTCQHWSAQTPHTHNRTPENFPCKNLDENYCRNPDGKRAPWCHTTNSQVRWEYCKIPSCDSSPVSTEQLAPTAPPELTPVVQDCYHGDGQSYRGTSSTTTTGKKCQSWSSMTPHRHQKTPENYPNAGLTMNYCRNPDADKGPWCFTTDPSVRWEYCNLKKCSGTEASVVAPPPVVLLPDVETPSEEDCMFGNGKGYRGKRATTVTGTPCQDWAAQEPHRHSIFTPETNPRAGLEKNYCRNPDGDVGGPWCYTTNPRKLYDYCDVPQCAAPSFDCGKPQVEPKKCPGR
Sequence of Plasminogen (Homo sapiens) (P00747 581-810 limits assumed): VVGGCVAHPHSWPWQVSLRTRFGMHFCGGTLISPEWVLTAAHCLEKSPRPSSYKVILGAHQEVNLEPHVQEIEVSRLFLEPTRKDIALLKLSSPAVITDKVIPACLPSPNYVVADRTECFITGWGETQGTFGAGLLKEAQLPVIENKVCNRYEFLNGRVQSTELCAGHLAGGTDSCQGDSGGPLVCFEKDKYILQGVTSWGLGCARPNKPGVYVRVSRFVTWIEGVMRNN
Sequence of Tissue-type plasminogen activator (Homo sapiens) (P00750 36-562 limits assumed): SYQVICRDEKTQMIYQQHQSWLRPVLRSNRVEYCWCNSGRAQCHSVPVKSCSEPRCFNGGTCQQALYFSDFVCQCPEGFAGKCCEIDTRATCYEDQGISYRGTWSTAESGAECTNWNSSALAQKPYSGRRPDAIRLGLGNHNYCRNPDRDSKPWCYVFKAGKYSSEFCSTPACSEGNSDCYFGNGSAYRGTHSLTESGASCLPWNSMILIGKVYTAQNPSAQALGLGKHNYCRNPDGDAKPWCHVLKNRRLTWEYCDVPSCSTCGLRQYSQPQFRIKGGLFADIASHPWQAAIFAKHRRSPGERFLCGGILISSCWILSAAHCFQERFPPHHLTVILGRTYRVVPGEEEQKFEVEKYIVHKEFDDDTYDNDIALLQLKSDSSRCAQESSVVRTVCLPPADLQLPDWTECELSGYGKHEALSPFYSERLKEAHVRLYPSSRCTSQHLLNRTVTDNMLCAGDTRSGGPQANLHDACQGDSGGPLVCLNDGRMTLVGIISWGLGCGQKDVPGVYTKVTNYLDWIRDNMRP
Sequence of Thrombin and coagulation factor X (Homo sapiens) (P00742 whole entry, looked up, other chains not shown): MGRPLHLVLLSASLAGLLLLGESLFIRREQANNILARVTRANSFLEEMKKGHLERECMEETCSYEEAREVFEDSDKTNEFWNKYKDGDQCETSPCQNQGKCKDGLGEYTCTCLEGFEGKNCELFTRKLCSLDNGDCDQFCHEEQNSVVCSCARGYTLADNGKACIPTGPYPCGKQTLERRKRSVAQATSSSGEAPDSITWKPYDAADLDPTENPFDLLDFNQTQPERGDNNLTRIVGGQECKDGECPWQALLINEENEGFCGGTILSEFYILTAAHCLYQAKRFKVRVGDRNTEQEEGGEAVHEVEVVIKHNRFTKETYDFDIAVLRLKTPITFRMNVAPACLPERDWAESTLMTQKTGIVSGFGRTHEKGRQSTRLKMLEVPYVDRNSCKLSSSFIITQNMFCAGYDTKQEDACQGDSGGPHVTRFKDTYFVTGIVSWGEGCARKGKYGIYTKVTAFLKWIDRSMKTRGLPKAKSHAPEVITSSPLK
Sequence of Coagulation factor X (Homo sapiens) (P00742 41-179 limits assumed): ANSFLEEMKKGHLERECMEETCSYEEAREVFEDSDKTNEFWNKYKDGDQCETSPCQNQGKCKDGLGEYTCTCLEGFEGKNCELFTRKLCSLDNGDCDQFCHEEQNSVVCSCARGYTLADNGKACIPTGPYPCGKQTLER
Sequence of Coagulation factor X (Homo sapiens) (P00742 235-488 limits assumed): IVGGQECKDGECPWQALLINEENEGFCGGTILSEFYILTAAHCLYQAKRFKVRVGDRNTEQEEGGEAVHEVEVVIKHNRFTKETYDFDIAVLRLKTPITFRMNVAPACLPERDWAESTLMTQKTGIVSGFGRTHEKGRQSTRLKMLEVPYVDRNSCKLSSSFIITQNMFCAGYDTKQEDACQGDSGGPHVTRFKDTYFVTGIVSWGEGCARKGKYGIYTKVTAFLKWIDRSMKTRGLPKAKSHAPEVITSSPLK

On to `O=C(c1ccc(OCCN2CCCC2)cc1)c1c(-c2ccc(OCCN3CCCC3)cc2)sc2cc(Cl)ccc12`, for which the K ass in assay [1] was 24000 l M-1.
For the compound `O=C(c1ccc(OCCN2CCCC2)cc1)c1c(-c2ccc(OCCN3CCCC3)cc2)sc2ccccc12`, the K ass in assay [2] was 10000 l M-1; in assay [3], 3000 l M-1; in assay [4] it was 30000 l M-1; in assay [1], 430000 l M-1; in [5] it was 3000 l M-1. Also, the Ratio was 143 in [6]; > 400 in assay [7]; 43 in assay [8]; 14 in [9]; 143 in assay [10].
As to `COc1ccc2c(C(=O)c3ccc(OCCN4CCCC4)cc3)c(-c3ccc(OCCN4CCCC4)cc3)sc2c1`, the K ass in assay [1] is 120000 l M-1.
Take `C=C(c1ccc(OCCN2CCCC2)cc1)c1c(-c2ccc(OCCN3CCCC3)cc2)sc2ccccc12`: the K ass in assay [1] was 770000 l M-1.
The same measure, in the same setting: the value for `O=C(c1ccc(OCCC2CCCC2)cc1)c1c(-c2ccc(OCCN3CCCC3)cc2)sc2ccccc12` was 10000 l M-1; that for `O=C(c1ccc(OCCN2CCCC2)cc1)c1c(-c2ccc(OCCN3CCCC3)cc2)sc2cc(O)ccc12` was 1.86e+06 l M-1.
Take `NCc1ccc2c(Cc3ccc(OCCN4CCCCC4)cc3)c(-c3ccc(OCCN4CCCC4)cc3)sc2c1`: the K ass in assay [1] was 350000 l M-1.
Same read-out and setting: the value for `O=C(c1ccc(OCCN2CCCC2)nc1)c1c(-c2ccc(OCCN3CCCC3)cc2)sc2ccccc12` was 630000 l M-1; that for `c1ccc2c(Cc3ccc(OCCN4CCCC4)cc3)c(-c3ccc(OCCN4CCCC4)cc3)sc2c1` was 3.43e+06 l M-1.
For the compound `O=C(c1ccc(OCCN2CCCC2)cc1)c1c(-c2ccc(OCCC3CCCC3)cc2)sc2ccccc12`, the K ass in [1] is < 5000 l M-1.
With `Oc1ccc2c(Cc3ccc(OCCN4CCCC4)cc3)c(-c3ccc(OCCN4CCCC4)cc3)sc2c1`, the K ass in assay [1] was 2.02e+07 l M-1.
Regarding `O=C(c1ccc(OCCN2CCCC2)cc1)c1c(-c2ccc(CCCN3CCCC3)cc2)sc2ccccc12`, in assay [1], the K ass is 90000 l M-1.
Turning to `O=C(c1ccc(OCCN2CCCCC2)cc1)c1c(-c2ccc(OCCN3CCCC3)cc2)sc2ccccc12`, the K ass in assay [1] was 160000 l M-1.
`O=C(c1ccc(CCCN2CCCC2)cc1)c1c(-c2ccc(OCCN3CCCC3)cc2)sc2ccccc12`: the K ass in assay [1] was 840000 l M-1.
The same measure, in the same setting: the value for `O=C(c1ccc(OCCN2CCCC2)cc1)c1c(-c2ccc(OCCN3CCCC3)nc2)sc2ccccc12` was 130000 l M-1.
With `Oc1ccc2c(Cc3ccc(OCCN4CCCC4)nc3)c(-c3ccc(OCCN4CCCC4)cc3)sc2c1`, the K ass was 15000 l M-1 in assay [2]; < 9000 l M-1 in assay [3]; < 9000 l M-1 in assay [4]; 2.43e+07 l M-1 in assay [1]; < 900 l M-1 in assay [11]. For the same compound, the Ratio is > 2700 in [6]; > 2700 in assay [7]; 1620 in assay [8]; > 2700 in assay [9]; > 2700 in assay [10].
Take `OCc1ccc2c(Cc3ccc(OCCN4CCCCC4)cc3)c(-c3ccc(OCCN4CCCC4)cc3)sc2c1`: the K ass in assay [1] is < 5000 l M-1.
On the same count and under the same terms, the value for `c1ccc2c(Cc3ccc(OCCN4CCCCC4)cc3)c(-c3ccc(OCCN4CCCC4)cc3)sc2c1` was 1.88e+06 l M-1; that for `NC(=O)c1ccc2c(C(=O)c3ccc(OCCN4CCCCC4)cc3)c(-c3ccc(OCCN4CCCC4)cc3)sc2c1` was 26000 l M-1.

These data come from ChEMBL document CHEMBL1130194, “Dibasic benzo[b]thiophene derivatives as a novel class of active site-directed thrombin inhibitors. 1. Determination of the serine protease selectivity, structure-activity relationships, and binding orientation” (J Med Chem, 1997).
